Source: ChEMBL document CHEMBL1155317, “Design and optimisation of potent gp120-CD4 inhibitors” (Bioorg Med Chem Lett, 2009)
One block for each compound: values may come before it.

What was measured:
[1] = Inhibition of HIV1 NL4-3 gp160 assessed as inhibition of interaction between gp120 and host CD4 receptor by cell-cell fusion assay; parameters: species or system Human immunodeficiency virus 1
[2] = test system: Human immunodeficiency virus 1; experiment: Antiviral activity against Human immunodeficiency virus 1 NL4-3 infected HeLaP4 cells after 5 days by beta-galactosidase reporter assay; type: functional, organism-based; details: Human immunodeficiency virus 1, NL4-3, HeLaP4, 120 h
Outline: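 HeLa-P4 cells were premixed with NL4-3 virus and added at 10^5 cells/mL to wells containing diluted compound. Plates were incubated for 5 days at 37 °C in humidified 5% CO₂. Infection was quantified with a β-galactosidase reporter assay.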

[3] = test system: Human immunodeficiency virus 1; experiment: Antiviral activity against Human immunodeficiency virus 1 isolate 04-116871_VL_781.69; type: functional
Outline: (§1)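 Testing against these strains was contracted out and used the PhenoSense phenotypic antiviral assay.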

Rattus norvegicus [4] = experiment: Unbound volume of distribution in rat at 1 mg/kg, iv and 1 mg/kg, po; type: ADME, organism-based; details: in vivo
[5] = Fraction of compound absorbed in rat at 1 mg/kg, iv and 1 mg/kg, po; type: ADME, organism-based; details: in vivo, read-out: Fabs
[6] = test system: Human immunodeficiency virus 1; experiment: Antiviral activity against Human immunodeficiency virus 1 HXB2; type: functional; outline: as §1
[7] = test system: Human immunodeficiency virus 1; experiment: Antiviral activity against Human immunodeficiency virus 1 JRCSF; type: functional, Human immunodeficiency virus type 1 (JRCSF ISOLATE); outline: as §1
[8] = test system: Human immunodeficiency virus 1; experiment: Antiviral activity against Human immunodeficiency virus 1 isolate 04-116884_VL_328.45; type: functional; outline: as §1
[9] = test system: Human immunodeficiency virus 1; experiment: Antiviral activity against Human immunodeficiency virus 1 isolate 04-116873_VL_754.51; type: functional; outline: as §1
[10] = test system: Human immunodeficiency virus 1; experiment: Antiviral activity against Human immunodeficiency virus 1 isolate 04-116877_VL_938.28; type: functional; outline: as §1
[11] = test system: Human immunodeficiency virus 1; experiment: Antiviral activity against Human immunodeficiency virus 1 isolate 04-116870_VL_181.51; type: functional; outline: as §1
[12] = test system: Human immunodeficiency virus 1; experiment: Antiviral activity against Human immunodeficiency virus 1 isolate 04-116868_VL_518.14; type: functional; outline: as §1
[13] = test system: Human immunodeficiency virus 1; experiment: Antiviral activity against Human immunodeficiency virus 1 isolate 04-116889_VL_440.85; type: functional; outline: as §1
[14] = test system: Human immunodeficiency virus 1; experiment: Antiviral activity against Human immunodeficiency virus 1 isolate 04-116874_VL_560.34; type: functional; outline: as §1
[15] = test system: Human immunodeficiency virus 1; experiment: Antiviral activity against Human immunodeficiency virus 1 isolate 04-116882_VL_624.75; type: functional; outline: as §1
[16] = test system: Human immunodeficiency virus 1; experiment: Antiviral activity against Human immunodeficiency virus 1 isolate 04-116878_VL_241.32; type: functional; outline: as §1
[17] = test system: Human immunodeficiency virus 1; experiment: Antiviral activity against Human immunodeficiency virus 1 isolate 04-116880_VL_696.65; type: functional; outline: as §1
[18] = test system: Human immunodeficiency virus 1; experiment: Antiviral activity against Human immunodeficiency virus 1 isolate 04-116883_VL_432.63; type: functional; outline: as §1
[19] = test system: Human immunodeficiency virus 1; experiment: Antiviral activity against Human immunodeficiency virus 1 isolate 04-116886_VL_578.66; type: functional; outline: as §1
[20] = test system: Human immunodeficiency virus 1; experiment: Antiviral activity against Human immunodeficiency virus 1 isolate 04-116888_VL_113.66; type: functional; outline: as §1
[21] = test system: Human immunodeficiency virus 1; experiment: Antiviral activity against Human immunodeficiency virus 1 isolate 04-116892_VL_534.93; type: functional; outline: as §1
[22] = test system: Human immunodeficiency virus 1; experiment: Antiviral activity against Human immunodeficiency virus 1 isolate 04-116869_VL_833.52; type: functional; outline: as §1
[23] = test system: Human immunodeficiency virus 1; experiment: Antiviral activity against Human immunodeficiency virus 1 isolate 04-116890_VL_781.45; type: functional; outline: as §1
[24] = test system: Human immunodeficiency virus 1; experiment: Antiviral activity against Human immunodeficiency virus 1 isolate 04-116885_VL_530.54; type: functional; outline: as §1
[25] = test system: Human immunodeficiency virus 1; experiment: Antiviral activity against Human immunodeficiency virus 1 isolate 04-116875_VL_279.69; type: functional; outline: as §1
[26] = test system: Human immunodeficiency virus 1; experiment: Antiviral activity against Human immunodeficiency virus 1 isolate 04-116879_VL_988.03; type: functional; outline: as §1
[27] = test system: Human immunodeficiency virus 1; experiment: Antiviral activity against Human immunodeficiency virus 1 isolate 04-116881_VL_338.52; type: functional; outline: as §1
[28] = test system: Human immunodeficiency virus 1; experiment: Antiviral activity against Human immunodeficiency virus 1 isolate 04-116893_VL_193.95; type: functional; outline: as §1
[29] = test system: Human immunodeficiency virus 1; experiment: Antiviral activity against Human immunodeficiency virus 1 isolate 04-116867_VL_837.51; type: functional; outline: as §1
[30] = test system: Human immunodeficiency virus 1; experiment: Antiviral activity against Human immunodeficiency virus 1 isolate 04-116876_VL_969.72; type: functional; outline: as §1
[31] = test system: Human immunodeficiency virus 1; experiment: Antiviral activity against Human immunodeficiency virus 1 isolate 04-116872_VL_186.32; type: functional; outline: as §1
[32] = Clearance in rat at 1 mg/kg, iv and 1 mg/kg, po; type: ADME, organism-based; details: in vivo
Rattus norvegicus [33] = experiment: Unbound clearance in rat at 1 mg/kg, iv and 1 mg/kg, po; type: ADME, organism-based; details: in vivo
[34] = Bioavailability in rat at 1 mg/kg; type: ADME, organism-based; details: in vivo
[35] = Half life in rat at 1 mg/kg, iv and 1 mg/kg, po; type: ADME, organism-based; details: in vivo
[36] = Metabolic stability in human liver microsomes assessed as half life; type: ADME, Microsome

IC50 [1]: 575 nM | IC50 [2]: 2040 nM
SMILES: CC(Oc1cccc2ccncc12)C(=O)N1CCN(C(=O)c2ccccc2)C[C@H]1C (stereo not given in full)

IC90 [3]: 9 nM | IC50 [1]: 14 nM | Vdu (Rattus norvegicus [4]): 2.2 L/kg | Fa [5]: 100% | IC90 [6]: 13 nM | IC90 [7]: 4 nM | IC90 [8]: 9 nM | IC90 [9]: 21 nM | IC90 [10]: 21 nM | IC90 [11]: 44 nM | IC90 [12]: 26 nM | IC90 [13]: 56 nM | IC90 [14]: 71 nM | IC90 [15]: 106 nM | IC90 [16]: > 2220 nM | IC90 [17]: > 2220 nM | IC90 [18]: > 2220 nM | IC90 [19]: > 2220 nM | IC90 [20]: > 2220 nM | IC90 [21]: > 2220 nM | IC90 [22]: 122 nM | IC90 [23]: 170 nM | IC90 [24]: 178 nM | IC90 [25]: 213 nM | IC90 [26]: 242 nM | IC90 [27]: 299 nM | IC90 [28]: 354 nM | IC90 [29]: 383 nM | IC90 [30]: 436 nM | IC90 [31]: > 2220 nM
SMILES: CNC(=O)c1cc(OC)c(O[C@@H](C)C(=O)N2CCN(C(=O)c3ccccc3)C[C@H]2C)cn1

IC50 [1]: 103 nM | IC50 [2]: 492 nM
SMILES: CC(Oc1cccc2cnccc12)C(=O)N1CCN(C(=O)c2ccccc2)C[C@H]1C (stereo not given in full)

IC50 [1]: 834 nM
SMILES: Cc1nc2c(OC(C)C(=O)N3CCN(C(=O)c4ccccc4)C[C@H]3C)cccc2[nH]1 (stereo not given in full)

IC50 [1]: 68 nM | IC50 [2]: 1050 nM
SMILES: CC(Oc1cccc2c(=O)[nH]ccc12)C(=O)N1CCN(C(=O)c2ccccc2)C[C@H]1C (stereo not given in full)

IC50 [1]: 3200 nM
SMILES: C[C@H](Oc1cccc2nc(N(C)C)ccc12)C(=O)N1CCN(C(=O)c2ccccc2)C[C@H]1C

IC50 [1]: 21 nM | IC50 [2]: 1.5 nM | clearance [32]: 41 mL/min/kg | CL free (Rattus norvegicus [33]): 90 mL/min/kg | Vdu (Rattus norvegicus [4]): 3.5 L/kg | bioavailability [34]: 45% | Fa [5]: 55% | half-life [35]: 30 min
SMILES: CNC(=O)c1nccc2c(O[C@@H](C)C(=O)N3CCN(C(=O)c4ccccc4)C[C@H]3C)cccc12

More lines, now with the values behind:

SMILES: CNC(=O)c1ccc(O[C@@H](C)C(=O)N2CCN(C(=O)c3ccccc3)C[C@H]2C)c2c(C)n[nH]c12
IC50 [1]: > 10000 nM

SMILES: CNC(=O)c1cc(OC)c(O[C@@H](C)C(=O)N2CCN(c3nccc4[nH]cnc34)C[C@H]2C)cn1
IC50 [1]: 24 nM | IC50 [2]: 7 nM

SMILES: CNC(=O)c1cc(OC)c(O[C@@H](C)C(=O)N2CCN(c3nccc4ncccc34)C[C@H]2C)cn1
IC50 [1]: 29 nM | IC50 [2]: 126 nM

SMILES: CC(Oc1cncc2ccccc12)C(=O)N1CCN(C(=O)c2ccccc2)C[C@H]1C (stereo not given in full)
IC50 [1]: 9370 nM

SMILES: CNC(=O)c1cc(OC)c(O[C@@H](C)C(=O)N2CCN(c3n[nH]c4ccccc34)C[C@H]2C)cn1
IC50 [1]: 42 nM | IC50 [2]: 979 nM

SMILES: CNC(=O)c1cc(OC)c(O[C@@H](C)C(=O)N2CCN(c3nccc4ccccc34)C[C@H]2C)cn1
IC90 [3]: 0.5 nM | IC50 [1]: 0.29 nM | IC50 [2]: 0.12 nM | clearance [32]: 48 mL/min/kg | CL free (Rattus norvegicus [33]): 198 mL/min/kg | Vdu (Rattus norvegicus [4]): 9.4 L/kg | bioavailability [34]: 21% | Fa [5]: 100% | half-life [35]: 30 min | half-life [36]: 4 min | IC90 [6]: 1.4 nM | IC90 [7]: 0.3 nM | IC90 [8]: 0.8 nM | IC90 [9]: 1.3 nM | IC90 [10]: 2 nM | IC90 [11]: 6 nM | IC90 [12]: 1 nM | IC90 [13]: 5 nM | IC90 [14]: 5 nM | IC90 [15]: 3 nM | IC90 [16]: 230 nM | IC90 [17]: 276 nM | IC90 [18]: > 666 nM | IC90 [19]: 120 nM | IC90 [20]: 324 nM | IC90 [21]: 199 nM | IC90 [22]: 24 nM | IC90 [23]: 144 nM | IC90 [24]: 8 nM | IC90 [25]: 14 nM | IC90 [26]: 8 nM | IC90 [27]: 201 nM | IC90 [28]: 23 nM | IC90 [29]: 40 nM | IC90 [30]: 37 nM | IC90 [31]: 36 nM

SMILES: CNC(=O)c1cc(OC)c(O[C@@H](C)C(=O)N2CCN(c3nccc4[nH]ncc34)C[C@H]2C)cn1
IC50 [1]: 24 nM | IC50 [2]: 6 nM

SMILES: CNC(=O)c1cc(OC)c(O[C@@H](C)C(=O)N2CCN(c3ncccn3)C[C@H]2C)cn1
IC50 [1]: 71 nM | IC50 [2]: 1620 nM

SMILES: CNC(=O)c1cc(OC)c(O[C@@H](C)C(=O)N2CCN(c3nccn3CC3CC3)C[C@H]2C)cn1
IC50 [1]: 1900 nM
